Measured values as given in ChEMBL document CHEMBL1145051, “Synthesis and biological evaluation of 3-alkoxy analogues of flavone-8-acetic acid” (J Med Chem, 2003).

Assays:
C13 [1] = assay: Direct cytotoxicity against the selected tumor cell line c13* was determined especially on ovarian adenocarcinoma derived cells; not detected; format: functional, cell-based, Homo sapiens
[2] = Potency ratio was determined against human monocytes versus DMXAA (Dimethylxanthenone-4-acetic acid); more potent; format: functional
How it was run: (§1)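 Ratio of reference IC50 (FAA or DMXAA) to analogue IC50 in the effector-cell coculture assay: mouse peritoneal macrophages or adherent human PBMC pretreated 24 h with drug, then C13* target cells added for 24 h, lysis by MTT. IC50 and ratios by Litchfield–Wilcoxon; three experiments in triplicate.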

[3] = Potency ratio was determined against LoVoR versus FAA (Flavone acetic acid); format: functional
How it was run: (§2)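 Ratio IC50(FAA)/IC50(analogue) from direct 24 h MTT cytotoxicity on the named line (LoVo S, LoVo R, 2008 or C13*), concentrations up to 500 μM. IC50 values and 95% confidence limits by Litchfield–Wilcoxon method; three experiments in triplicate.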

Mus musculus [4] = species: Mus musculus; assay: Indirect antitumor effect was measured as cytotoxicity against murine macrophages; not detected; format: functional
How it was run: (§3)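 Resident mouse peritoneal macrophages (heparinised PBS lavage, 2 h adherence) plated at 1 × 10^4 cells/well with a range of drug concentrations, triplicate wells, 24 h. Medium removed, C13* cells (2 × 10^3/well) added, cocultured 24 h. Lysis by MTT; specific cytotoxicity = [OD(macrophages+C13*) − OD(macrophages)]/OD(C13*). Three experiments; IC50 by Litchfield–Wilcoxon.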

2008 [5] = assay: Direct cytotoxicity against the selected tumor cell line 2008 was determined especially on ovarian adenocarcinoma derived cells; not detected; format: functional, cell-based, Homo sapiens
LoVo [6] = assay: In vitro cytotoxicity against the selected tumor cell line LoVoR arising from human colon adenocarcinoma was determined; format: functional, cell-based
LoVo [7] = assay: In vitro cytotoxicity against the selected tumor cell line LoVoS arising from human colon adenocarcinoma was determined; not detected; format: functional, cell-based
[8] = Indirect antitumor effect was measured as cytotoxicity with human monocytes pretreated with compounds; format: functional
How it was run: (§4)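 Adherent human PBMC (Ficoll isolation, 2 h adherence, washed) pretreated 24 h with 25, 50, 100 μM in RPMI 1640/5% FCS, triplicate wells. Medium removed, C13* cells (2 × 10^3/well) cocultured 24 h, read by MTT. Three experiments; IC50 by Litchfield–Wilcoxon.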

Mus musculus [9] = species: Mus musculus; assay: Indirect antitumor effect was measured as cytotoxicity with murine macrophages pretreated with compounds; format: functional; how it was run: as §3
[10] = Indirect antitumor effect was measured as cytotoxicity against human monocytes; not detected; format: functional; how it was run: as §4
LoVo [11] = assay: In vitro cytotoxicity against the selected tumor cell line LoVoS arising from human colon adenocarcinoma was determined; format: functional, cell-based
[12] = Potency ratio was determined against LoVoR versus FAA (Flavone acetic acid); less potent; format: functional; how it was run: as §2
[13] = Potency ratio was determined against LoVoS versus FAA (Flavone acetic acid); format: functional; how it was run: as §2
[14] = Potency ratio was determined against murine macrophages versus FAA (Flavone acetic acid); format: functional; how it was run: as §1
[15] = Potency ratio was determined against human monocytes versus DMXAA (Dimethylxanthenone-4-acetic acid); format: functional; how it was run: as §1
[16] = Potency ratio was determined against C13 cell line versus FAA (Flavone acetic acid); less potent; format: functional; how it was run: as §2
[17] = Potency ratio was determined against macrophages; format: functional; how it was run: as §1
C13 [18] = assay: cDirect cytotoxicity against the selected tumor cell line c13* was determined especially on ovarian adenocarcinoma derived cells; format: functional, cell-based; conditions: Homo sapiens
[19] = Potency ratio was determined against 2008 cell line versus FAA (Flavone acetic acid); less potent; format: functional; how it was run: as §2
2008 [20] = assay: Direct cytotoxicity against the selected tumor cell line 2008 was determined especially on ovarian adenocarcinoma derived cells; format: functional, cell-based; conditions: Homo sapiens
LoVo [21] = assay: In vitro cytotoxicity against the selected tumor cell line LoVoR arising from human colon adenocarcinoma was determined; not detected; format: functional, cell-based
C13 [22] = assay: Direct cytotoxicity against the selected tumor cell line c13* was determined especially on ovarian adenocarcinoma derived cells; format: functional, cell-based; conditions: Homo sapiens
[23] = Potency ratio was determined against 2008 cell line versus FAA (Flavone acetic acid); format: functional; how it was run: as §2
[24] = Potency ratio was determined against C13 cell line versus FAA (Flavone acetic acid); format: functional; how it was run: as §2
[25] = Potency ratio was determined against macrophages; more potent; format: functional; how it was run: as §1
[26] = Potency ratio was determined against human monocytes versus DMXAA (Dimethylxanthenone-4-acetic acid); less potent; format: functional; how it was run: as §1
LoVo [27] = assay: In vitro cytotoxicity against the selected tumor cell line LoVoR arising from human colon adenocarcinoma was determined
[28] = cPotency ratio was determined against macrophages; more potent; format: functional; how it was run: as §1

SMILES | IC50 (C13 [1]) | IC50 2008 [5] | IC50 (LoVo [6]) [µM] | IC50 (LoVo [7]) | IC50 [8] [µM] | IC50 (Mus musculus [9]) [µM] | IC50 [10] | IC50 (LoVo [11]) [µM] | Potency ratio [12] | Potency ratio [13] | Potency ratio [14] | Potency ratio [15] | Potency ratio [16] | IC50 (LoVo [21]) | IC50 (C13 [22]) [µM] | further results
COc1c(-c2cccc(C(F)(F)F)c2)oc2c(CC(=O)O)cccc2c1=O | not detected | not detected | 532 | not detected | 18.3 | – | – | – | – | – | – | – | – | – | – | Potency ratio [2]: 7.3; Potency ratio [3]: 0.7; IC50 (Mus musculus [4]): not detected
COc1cccc(-c2oc3c(CC(=O)O)cccc3c(=O)c2OC)c1 | not detected | not detected | 514 | – | – | 182 | not detected | 829 | 0.7 | 0.7 | 1.6 | – | – | – | – | –
CC(C)Oc1c(-c2ccccc2)oc2c(CC(=O)O)cccc2c1=O | not detected | not detected | 407 | – | – | 225 | not detected | 815 | – | 0.7 | 1.3 | – | – | – | – | Potency ratio [3]: 0.9
COc1ccc(-c2oc3c(CC(=O)O)cccc3c(=O)c2OC)cc1 | – | – | 556 | – | 181 | 238 | – | 601 | 0.7 | 0.9 | 1.2 | 0.7 | 0.4 | – | – | Potency ratio [17]: 1.3; IC50 (C13 [18]): 548 µM; Potency ratio [19]: 0.7; IC50 2008 [20]: 625 µM
CCOc1c(-c2ccccc2)oc2c(CC(=O)O)cccc2c1=O | not detected | not detected | – | – | – | 431 | not detected | 611 | – | 0.9 | 0.7 | – | – | not detected | – | –
O=C(O)Cc1cccc2c(=O)cc(-c3ccccc3)oc12 [MITOFLAXONE] | – | – | 378 | – | – | 285 | not detected | 564 | – | 1 | 1 | – | – | – | 233 | Potency ratio [23]: 1; Potency ratio [3]: 0.6; Potency ratio [24]: 1; IC50 2008 [20]: 421 µM
COc1c(-c2ccccc2)oc2c(CC(=O)O)cccc2c1=O | – | not detected | 627 | – | – | – | – | 719 | 0.6 | 0.8 | – | – | 0.3 | – | 757 | –
COc1c(-c2ccc(C)cc2)oc2c(CC(=O)O)cccc2c1=O | – | not detected | 570 | – | – | 164 | not detected | 632 | – | 0.9 | 1.7 | – | 0.3 | – | 806 | Potency ratio [3]: 0.7
COc1c(-c2ccccc2C)oc2c(CC(=O)O)cccc2c1=O | – | not detected | – | not detected | 127 | 248 | – | – | – | – | 1.1 | 1 | 0.4 | – | 524 | Potency ratio [25]: 1.9
COc1c(-c2ccc(F)cc2)oc2c(CC(=O)O)cccc2c1=O | not detected | not detected | – | not detected | 436 | – | – | – | – | – | – | – | – | not detected | – | IC50 (Mus musculus [4]): not detected; Potency ratio [26]: 0.3
COc1c(-c2cccc(C)c2)oc2c(CC(=O)O)cccc2c1=O | not detected | not detected | 648 | – | 113 | 234 | – | 697 | 0.6 | 0.8 | 1.2 | 1.2 | – | – | – | Potency ratio [25]: 2.1
COc1ccccc1-c1oc2c(CC(=O)O)cccc2c(=O)c1OC | not detected | not detected | – | – | 193 | – | – | 980 | 0.5 | 0.6 | – | 0.7 | – | – | – | IC50 (Mus musculus [4]): not detected; IC50 (LoVo [27]): 794 µM
COc1c(-c2cccs2)oc2c(CC(=O)O)cccc2c1=O | not detected | not detected | – | not detected | 213 | – | – | – | – | – | – | – | – | not detected | – | IC50 (Mus musculus [4]): not detected; Potency ratio [26]: 0.6
COc1c(-c2cccc(Cl)c2)oc2c(CC(=O)O)cccc2c1=O | not detected | not detected | – | – | 36.8 | 239 | – | 534 | – | 1 | 1.2 | – | – | not detected | – | Potency ratio [25]: 6.5; Potency ratio [2]: 3.7
COc1c(-c2ccccc2Cl)oc2c(CC(=O)O)cccc2c1=O | not detected | not detected | 780 | – | – | 284 | not detected | 605 | 0.5 | 0.9 | 1 | – | – | – | – | –
COc1c(-c2ccc(Cl)cc2)oc2c(CC(=O)O)cccc2c1=O | – | not detected | – | not detected | 105 | 293 | – | – | – | – | 0.9 | 1.3 | 0.7 | not detected | 350 | Potency ratio [28]: 2.8
